Drawing on ChEMBL document CHEMBL1944564, “Discovery of a novel and potent class of F. tularensis enoyl-reductase (FabI) inhibitors by molecular shape and electrostatic matching” (J Med Chem, 2012), this text covers IC50, MIC and inhibition for 18 compounds.

One may read the pIC50 as the IC50 on a negative log10 scale, so that one unit is a factor of ten. Broadly, the MIC is the least concentration at which growth counts as inhibited. Usually inhibition stands for the change of the read-out against control, counted positive when it falls.

A short description of experiment [1]: Inhibition of N-terminus His-tagged Francisella tularensis subsp. Tularensis Schu4 […] expressed in Escherichia coli […] cells assessed as conversion of crotonyl-CoA and NADH to butyryl-CoA and NAD+ preincubated for 30 mins by measured fluorescence analysis. Also noted: species or system Francisella tularensis subsp. tularensis SCHU S4. In outline:
(§1)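 Recombinant N-terminal His-tagged F. tularensis FabI, expressed in E. coli BL21(DE3) and purified by Ni-affinity and size exclusion to >98%, was used at 0.2 μM. Inhibitor in DMSO was preincubated 30 min, then 200 μM crotonyl-CoA was added. The rate of decrease in NADH fluorescence (ex 340/em 450 nm) gave % inhibition versus a DMSO control.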

The test system of experiment [2] is Yersinia pestis. The experiment can be described thus: Antibacterial activity against Yersinia pestis after overnight incubation. The class given is functional.
The test system of experiment [3] is Staphylococcus aureus. The experiment can be described thus: Antibacterial activity against Staphylococcus aureus after overnight incubation. The class given is functional. In outline: (§2)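 Broth microdilution in LB with 2-fold serial dilutions of compound and ciprofloxacin as control.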
Experiment [4] relates to Escherichia coli. The experiment can be described thus: Antibacterial activity against Escherichia coli BW251113 harboring TolC deletion mutation after overnight incubation. Format: functional.
Experiment [5] has as its system Staphylococcus aureus. The experiment can be described thus: Antibacterial activity against methicillin-resistant Staphylococcus aureus after overnight incubation. The class given is functional. In outline: as §2
The subject of experiment [6] is Escherichia coli. The experiment can be described thus: Antibacterial activity against Escherichia coli BW251113 after overnight incubation. The class given is functional. An outline of the steps:
as §2

The subject of experiment [7] is Bacillus anthracis. In words: Antibacterial activity against Bacillus anthracis after overnight incubation. Format: functional.
Experiment [8] has as its system Francisella tularensis. In words: Antibacterial activity against Francisella tularensis after overnight incubation. The class given is functional.
Experiment [9] concerns DL21 (DE3). In words: Inhibition of N-terminus His-tagged Francisella tularensis subsp. Tularensis Schu4 […] expressed in Escherichia coli […] cells assessed as conversion of crotonyl-CoA and NADH to butyryl-CoA and NAD+ preincubated at 100 uM for 30 mins by fluorescence analysis. The following applies: Francisella tularensis subsp. tularensis SCHU S4. An outline of the steps:
as §1

Structures are written as SMILES. pIC50: −log10 of the molar value. In brackets after ≈: the same amount, converted by molar mass.

Turning to `Cc1cc2ncn(C(=O)c3cccc(Cl)c3)c2cc1C`, the pIC50 in experiment [1] was < 4.00.

Turning to `Cc1cc2ncn(Cc3ccc(Cl)cc3Cl)c2cc1C`, the MIC was > 38 µg/mL in experiment [2]; 38 µg/mL (≈ 125 µM) in [3]; 19 µg/mL (≈ 62.3 µM) in [4]; 38 µg/mL (≈ 125 µM) in experiment [5]; > 200 µg/mL in experiment [6]; > 38 µg/mL in experiment [7]. In [8], this compound came in with an MIC of 4.3 µg/mL (≈ 14.1 µM). In addition, the pIC50 in experiment [1] was 6.15.

For the compound `COc1ccc(Cn2cnc3ccccc32)cc1`, the negative logarithm of the IC50 (pIC50) in experiment [1] was 4.42.

Turning to `Cc1nc2ccccc2n1Cc1ccc(Cl)c(Cl)c1`, the MIC in [2] was ≥ 50 µg/mL; in [3], 50 µg/mL (≈ 172 µM); in [4] it was 25 µg/mL (≈ 85.9 µM); in experiment [6], 50 µg/mL (≈ 172 µM); in experiment [7] it was 25 µg/mL (≈ 85.9 µM); in experiment [8] it was 9.4 µg/mL (≈ 32.3 µM). The pIC50 in experiment [1] is 5.49.

With `Clc1ccc(Cn2cnc3ccccc32)cc1Cl`, the MIC in experiment [2] was 25 µg/mL (≈ 90.2 µM); in [3] it was 50 µg/mL (≈ 180 µM); in experiment [4], 25 µg/mL (≈ 90.2 µM); in experiment [5] it was 50 µg/mL (≈ 180 µM); in [6], > 200 µg/mL; in experiment [7], 50 µg/mL (≈ 180 µM). In [8], the lowest concentration to inhibit growth (MIC) was 17.2 µg/mL (≈ 62.1 µM). Further, the pIC50 in experiment [1] is 5.33.

On to `Nc1ncc(Cc2ccc(Cl)cc2)s1`, for which the inhibition in experiment [9] was 49%. For the same compound, in experiment [1], the negative-log IC50 (pIC50) was 4.20.

Turning to `Clc1cccc(Cn2cnc3ccccc32)c1`, the negative logarithm of the IC50 (pIC50) in [1] is 4.07.

As to `Cc1cc2ncn(Cc3ccc(Cl)cc3)c2cc1C`, the MIC in [2] was > 50 µg/mL; in experiment [3], > 50 µg/mL; in experiment [4], 12.5 µg/mL (≈ 46.2 µM); in experiment [6], > 50 µg/mL; in [7] it was > 50 µg/mL; in [8] it was 15.6 µg/mL (≈ 57.6 µM). Moreover, in experiment [1], the pIC50 is 6.52.

As for `Clc1ccc(Cn2cnc3ccccc32)c(Cl)c1`, the pIC50 in experiment [1] is 4.66.

With `Brc1ccc(Cn2cnc3ccccc32)cc1`, the pIC50 in [1] is 4.56.

In the case of `Nc1nc2ccccc2n1Cc1ccc(Cl)cc1`, the negative logarithm of the IC50 (pIC50) in [1] was < 4.00.

Turning to `O=C(NC(=O)c1cc(-c2ccc(Cl)cc2)oc1C(F)(F)F)c1ccccc1O`, the inhibition in experiment [9] amounted to 39%.

Take `Cc1cc2ncn(Cc3ccc(Cl)c(Cl)c3)c2cc1C`: the MIC was ≥ 50 µg/mL in [2]; 25 µg/mL (≈ 81.9 µM) in [3]; 6.25 µg/mL (≈ 20.5 µM) in [4]; 50 µg/mL (≈ 164 µM) in experiment [5]; > 200 µg/mL in [6]; 9.4 µg/mL (≈ 30.8 µM) in experiment [7]. Also, in experiment [8], it took 7.8 µg/mL (≈ 25.6 µM) to inhibit growth (MIC). In addition, the negative-log IC50 (pIC50) in experiment [1] is 6.52.

`c1ccc(Cn2cnc3ccccc32)cc1`: the pIC50 in [1] was < 4.00.

In the case of `O=C(c1ccc(Cl)cc1)n1cnc2ccccc21`, the negative logarithm of the IC50 (pIC50) in experiment [1] is < 4.00.

For `Fc1ccc(Cn2cnc3ccccc32)cc1`, in experiment [1], the pIC50 is < 4.00.

For the compound `Clc1ccc(Cn2cnc3ccccc32)cc1`, the inhibition in experiment [9] came to 70%. In addition, the pIC50 in experiment [1] is 4.57.

Regarding `Cc1ccc(Cn2cnc3ccccc32)cc1`, the negative-log IC50 (pIC50) in experiment [1] is 4.05.
